In ChEMBL document CHEMBL3588826, “Chimeric derivatives of functionalized amino acids and α-aminoamides: compounds with anticonvulsant activity in seizure models and inhibitory actions on central, peripheral, and cardiac isoforms of voltage-gated sodium channels” (Bioorg Med Chem, 2015):
Activity calls are given as the source filed them. The calls are words filed in the database; no cut-off is given here.

Experiments:
Mus musculus [1] = assay: Anticonvulsant activity in ip dosed albino Carworth Farms No. 1 mouse measured at 0.5 - 2.0 hrs by maximal electroshock seizure test; format: functional; details: Carworth Farms No. 1, ip
In short: (§1)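 Screened under the NIH anticonvulsant program in male albino Carworth Farms No. 1 mice (ip) and male albino Sprague-Dawley rats (ip or oral). Protection tested by maximal electroshock or 6 Hz (32 mA) psychomotor stimulation.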

Mus musculus [2] = assay: Anticonvulsant activity in ip dosed albino Carworth Farms No. 1 mouse measured at 0.5 hrs by 6Hz (32 mA) psychomotor seizure test; format: functional; details: Carworth Farms No. 1, ip; in short: as §1
[3] = (§2) Neurotoxicity in ip dosed albino Carworth Farms No. 1 mouse measured at 0.5 hrs by rotarod test; format: toxicity, organism-based; details: Carworth Farms No. 1, mouse, in vivo
In short: (§3)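 Male albino Carworth Farms No. 1 mice were dosed ip. Protective index = TD50/ED50, the ED50 taken from the ip maximal electroshock test.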

Rattus norvegicus [4] = organism: Rattus norvegicus; assay: Inhibition of voltage-gated sodium channel in rat embryonic cortical neurons assessed as decrease in fraction of current available at 10 uM measured at -50 mV by whole cell patch-clamp electrophysiology
In short: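 Embryonic cortical neurons were treated with 10 μM compound or 0.1% DMSO, whole-cell voltage clamp at room temperature. Slow inactivation was assessed at −50 mV, with the fraction inactivated taken as 1 minus the normalized INa. Student's t-test; 5–8 cells per condition.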

Rattus norvegicus [5] = organism: Rattus norvegicus; assay: Effect on steady state fast-inactivation of voltage-gated sodium channel in rat embryonic cortical neurons at 10 uM by whole cell patch-clamp electrophysiology
In short: (§4)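 Rat embryonic day 19 cortical neurons, cultured 7–10 days, were whole-cell voltage-clamped at room temperature with 1–2 MΩ electrodes, with compound at 10 μM and 0.1% DMSO as control. Fast inactivation: 500 ms prepulses, then a test pulse. Activation: conductance G = I/(Vm − Vrev). V1/2 and k came from Boltzmann fits to individual cells, averaged (mean ± SEM), 5–7 cells per condition.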

Rattus norvegicus [6] = organism: Rattus norvegicus; assay: Effect on steady state activation of voltage-gated sodium channel in rat embryonic cortical neurons at 10 uM by whole cell patch-clamp electrophysiology; in short: as §4
Rattus norvegicus [7] = organism: Rattus norvegicus; assay: Frequency-dependent inhibition of voltage-gated sodium channel in rat embryonic cortical neurons assessed as current amplitude at 10 uM measured at holding potential of -80 mV by whole cell patch-clamp electrophysiology
In short: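 E19 rat cortical neurons cultured 7–10 days were recorded by whole-cell voltage clamp at room temperature. Compound was at 10 μM versus 0.1% DMSO. A pulse train was applied, and available current was taken as peak current at pulse N divided by peak at pulse 1.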

Mus musculus [8] = assay: Anticonvulsant activity in ip dosed albino Carworth Farms No. 1 mouse measured at 0.25 hrs by maximal electroshock seizure test; format: functional; details: Carworth Farms No. 1, ip; in short: as §1
[9] = Neurotoxicity in ip dosed albino Carworth Farms No. 1 mouse measured at 0.25 hrs by rotarod test; format: toxicity, organism-based; details: in vivo
[10] = Protective index, ratio of TD50 for neurotoxicity in ip dosed albino Carworth Farms No. 1 mouse to ED50 for anticonvulsant activity in ip dosed MES albino Carworth Farms No. 1 mouse model; format: toxicity, organism-based; details: in vivo, read-out: Ratio TD50/ED50; in short: as §3
Rattus norvegicus [11] = assay: Anticonvulsant activity in po dosed albino Sprague-Dawley rat measured at 0.25 - 1 hr by maximal electroshock seizure test; format: functional; in short: as §1
[12] = Behavioural toxicity in po dosed albino Sprague-Dawley rat measured at 0.25 - 4 hrs; format: organism-based; details: in vivo
In short: (§5)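 Male albino Sprague-Dawley rats were dosed ip or orally. […] Protective index = TD50/ED50, the ED50 taken from maximal electroshock by the same route.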

Rattus norvegicus [13] = assay: Anticonvulsant activity in ip dosed albino Sprague-Dawley rat measured at 0.25 hrs by maximal electroshock seizure test; format: functional; in short: as §1
[14] = Behavioural toxicity in ip dosed albino Sprague-Dawley rat measured at 1 hr; format: organism-based; details: in vivo; in short: as §5
[15] = Protective index, ratio of TD50 for behavioural toxicity in ip dosed albino Sprague-Dawley rat to ED50 for anticonvulsant activity in ip dosed MES albino Sprague-Dawley rat model; format: organism-based; details: in vivo, read-out: Ratio TD50/ED50; in short: as §5
Rattus norvegicus [16] = organism: Rattus norvegicus; assay: Inhibition of voltage-gated sodium channel in rat embryonic cortical neurons assessed as half-maximal voltage for steady state activation at 10 uM by whole cell patch-clamp electrophysiology (reference value: -27.1 +/- 1.3 mV); in short: as §4
Mus musculus [17] = assay: Anticonvulsant activity in ip dosed albino Carworth Farms No. 1 mouse measured at 0.25-0.5 hrs by 6Hz (32 mA) psychomotor seizure test; format: functional; details: Carworth Farms No. 1, ip
In short: (§6)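 Screened under the NIH Anticonvulsant Screening Program in male rodents, with mice and rats dosed ip and rats also dosed po. Maximal electroshock (MES) and 6 Hz (32 mA) psychomotor seizure tests were run.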

Rattus norvegicus [18] = assay: Anticonvulsant activity in po dosed albino Sprague-Dawley rat measured at 0.25 - 4.0 hrs by maximal electroshock seizure test; format: functional; in short: as §6
Mus musculus [19] = assay: Anticonvulsant activity in ip dosed albino Carworth Farms No. 1 mouse by maximal electroshock seizure test; format: functional; details: Carworth Farms No. 1, ip; in short: as §6
Rattus norvegicus [20] = assay: Anticonvulsant activity in po dosed albino Sprague-Dawley rat by maximal electroshock seizure test; format: functional; in short: as §6
Mus musculus [21] = assay: Anticonvulsant activity in ip dosed albino Carworth Farms No. 1 mouse measured at 0.5 hrs by maximal electroshock seizure test; format: functional; details: Carworth Farms No. 1, ip; in short: as §1
Mus musculus [22] = assay: Anticonvulsant activity in ip dosed albino Carworth Farms No. 1 mouse measured at 0.25 hrs by 6Hz (32 mA) psychomotor seizure test; format: functional; details: Carworth Farms No. 1, ip; in short: as §1
Rattus norvegicus [23] = assay: Anticonvulsant activity in po dosed albino Sprague-Dawley rat measured at 1 hr by maximal electroshock seizure test; format: functional; in short: as §1
[24] = Behavioural toxicity in po dosed albino Sprague-Dawley rat measured at 0.5 hrs; format: organism-based; details: in vivo; in short: as §5
[25] = Protective index, ratio of TD50 for behavioural toxicity in po dosed albino Sprague-Dawley rat to ED50 for anticonvulsant activity in po dosed MES albino Sprague-Dawley rat model; format: organism-based; details: in vivo, read-out: Ratio TD50/ED50
In short: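 Male albino Sprague-Dawley rats were dosed ip or orally. Protective index = TD50/ED50, the ED50 taken from maximal electroshock by the same route.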

Rattus norvegicus [26] = assay: Anticonvulsant activity in ip dosed albino Sprague-Dawley rat measured at 0.5 hrs by maximal electroshock seizure test; format: functional; in short: as §6
[27] = Behavioural toxicity in ip dosed albino Sprague-Dawley rat measured at 0.5 hrs; format: organism-based; details: in vivo
Rattus norvegicus [28] = organism: Rattus norvegicus; assay: Inhibition of voltage-gated sodium channel in rat embryonic cortical neurons assessed as transition of channels to slow-inactivated state at 10 uM measured at -50 mV by whole cell patch-clamp electrophysiology
In short: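 E19 rat cortical neurons cultured 7–10 days were recorded by whole-cell voltage clamp at room temperature, with electrodes of 1–2 MΩ. Compound was at 10 μM versus 0.1% DMSO control. Slow inactivation at −50 mV was calculated as 1 minus normalized peak INa, from 5–8 cells per condition.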

Mus musculus [29] = assay: as §2; format: toxicity, organism-based; details: mouse, in vivo, 0.5 h; in short: as §3
Rattus norvegicus [30] = assay: Anticonvulsant activity in po dosed albino Sprague-Dawley rat measured at 0.5 - 4 hrs by maximal electroshock seizure test; format: functional; in short: as §1
Mus musculus [31] = assay: Anticonvulsant activity in ip dosed albino Carworth Farms No. 1 mouse measured at 1 hr by maximal electroshock seizure test; format: functional; details: Carworth Farms No. 1, ip; in short: as §1
Rattus norvegicus [32] = assay: Anticonvulsant activity in po dosed albino Sprague-Dawley rat measured at 5 hrs by maximal electroshock seizure test; format: functional; in short: as §1
Rattus norvegicus [33] = assay: Anticonvulsant activity in po dosed albino Sprague-Dawley rat measured at 0.5 hrs by maximal electroshock seizure test; format: functional; in short: as §1
[34] = Behavioural toxicity in ip dosed albino Sprague-Dawley rat measured at 0.25 hrs; format: organism-based; details: in vivo; in short: as §5
[35] = Behavioural toxicity in po dosed albino Sprague-Dawley rat; details: in vivo
Rattus norvegicus [36] = assay: Anticonvulsant activity in ip dosed albino Sprague-Dawley rat by maximal electroshock seizure test; format: functional; in short: as §6

COC[C@@H](NC(C)=O)C(=O)NCc1ccc(Oc2ccccc2)cc1
ED50 (Mus musculus [1]): < 30 mg/kg
ED50 (Mus musculus [2]): < 30 mg/kg
TD50 at 0.5 h [3]: < 100 mg/kg
inhibition (Rattus norvegicus [4]): Active
Activity (Rattus norvegicus [5]): inactive
Activity (Rattus norvegicus [6]): inactive
inhibition (Rattus norvegicus [7]): inactive

COC[C@@H](NC(C)=O)C(=O)NCc1ccc(Oc2cccc(OC)c2)cc1
ED50 (Mus musculus [8]): 13 mg/kg
ED50 (Mus musculus [2]): < 100 mg/kg
TD50 at 0.25 h [9]: 85 mg/kg
selectivity ratio [10]: 6.5
ED50 (Rattus norvegicus [11]): 30 mg/kg
TD50 [12]: > 30 mg/kg
ED50 (Rattus norvegicus [13]): 15 mg/kg
TD50 at 1 h [14]: 120 mg/kg
selectivity ratio [15]: 8
V1/2 (Rattus norvegicus [16]): -36.8 mV
inhibition (Rattus norvegicus [7]): inactive

COC[C@@H](NC(C)=O)C(=O)NCc1ccc(Oc2cccc(F)c2)cc1
ED50 (Mus musculus [8]): 5.5 mg/kg
ED50 (Mus musculus [17]): 10 mg/kg
selectivity ratio [10]: 4.2
ED50 (Rattus norvegicus [18]): < 10 mg/kg
TD50 [12]: > 10 mg/kg
inhibition (Rattus norvegicus [7]): inactive

C[C@H](NCc1ccc(OCc2cccc(F)c2)cc1)C(N)=O [SAFINAMIDE]
ED50 (Mus musculus [19]): 4.1 mg/kg
ED50 (Rattus norvegicus [20]): 12 mg/kg

COC[C@@H](NC(C)=O)C(=O)NCc1ccc(Oc2cccc(Cl)c2)cc1
ED50 (Mus musculus [21]): 9.4 mg/kg
ED50 (Mus musculus [22]): 20 mg/kg
TD50 at 0.25 h [9]: 47 mg/kg
selectivity ratio [10]: 5
ED50 (Rattus norvegicus [23]): 12 mg/kg
TD50 at 0.5 h [24]: 210 mg/kg
selectivity ratio [25]: 18
ED50 (Rattus norvegicus [26]): 5.9 mg/kg
TD50 at 0.5 h [27]: 49 mg/kg
selectivity ratio [15]: 8.3
inhibition (Rattus norvegicus [28]): Active
inhibition (Rattus norvegicus [7]): inactive

COC[C@@H](NC(C)=O)C(=O)NCc1ccc(Oc2cccc(C(F)(F)F)c2)cc1
ED50 (Mus musculus [21]): 10 mg/kg
ED50 (Mus musculus [2]): < 100 mg/kg
TD50 (Mus musculus [29]): > 100 mg/kg
ED50 (Rattus norvegicus [30]): < 30 mg/kg
TD50 [12]: > 30 mg/kg
V1/2 (Rattus norvegicus [16]): -35.6 mV
inhibition (Rattus norvegicus [7]): inactive

CCC1(c2ccccc2)C(=O)NC(=O)NC1=O [PHENOBARBITAL]
ED50 (Mus musculus [31]): 22 mg/kg
ED50 (Rattus norvegicus [32]): 9.1 mg/kg

COC[C@@H](NC(C)=O)C(=O)NCc1ccc(Oc2cccc(C)c2)cc1
ED50 (Mus musculus [8]): 14 mg/kg
ED50 (Mus musculus [2]): 100 mg/kg
TD50 at 0.25 h [9]: 65 mg/kg
selectivity ratio [10]: 4.6
ED50 (Rattus norvegicus [33]): < 30 mg/kg
TD50 [12]: > 30 mg/kg
ED50 (Rattus norvegicus [13]): 12 mg/kg
TD50 at 0.25 h [34]: 140 mg/kg
selectivity ratio [15]: 12
inhibition (Rattus norvegicus [7]): inactive

CCCC(CCC)C(=O)O [VALPROIC ACID]
ED50 (Mus musculus [8]): 270 mg/kg

O=C1NC(=O)C(c2ccccc2)(c2ccccc2)N1 [PHENYTOIN]
ED50 (Rattus norvegicus [20]): 28 mg/kg
TD50 [35]: > 1000 mg/kg
ED50 (Rattus norvegicus [36]): 2.4 mg/kg

COC[C@@H](NC(C)=O)C(=O)NCc1ccccc1 [LACOSAMIDE]
ED50 (Mus musculus [2]): 10 mg/kg
TD50 at 0.5 h [24]: > 500 mg/kg
